# Active and inactive are the calls of the source. The rule behind the calls is not given here.
# Columns and labels:
# [1] = Toxicity in human U-937 cells assessed as reduction in cell viability after 48 hrs by WST8 assay; format: cell-based
# How it was run: (§1)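 Parental, uninfected lines (A3.01 for ACH-2, U937 for U1) at 5 × 10^5 cells/ml cultured with or without drug. Viable cells read at 48 h (day 2) and expressed as % of untreated control. CC50 taken as the concentration lowering viability by 50%.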
# [2] = Toxicity in human PBMC assessed as reduction in cell viability after 5 days by WST8 assay; format: cell-based; conditions: time 5 day
# How it was run: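 PBMC from a healthy donor exposed to drug, with viability determined at day 5. CC50 is the concentration reducing viability by 50%.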
# [3] = Toxicity in human A3.01 cells assessed as reduction in cell viability after 48 hrs by WST8 assay; format: cell-based; how it was run: as §1
# [4] = molecular target: Protein kinase C (PKC); experiment: Activation of PKC in human U1 cells infected with latent HIV-1 assessed as reversal of HIV-1 latency by measuring increase in p24 antigen level incubated for 48 hrs by chemiluminescent enzyme immunoassay; format: cell-based
# [5] = molecular target: Protein kinase C (PKC); experiment: Activation of PKC in human ACH-2 cells infected with latent HIV-1 assessed as reversal of HIV-1 latency by measuring increase in p24 antigen level incubated for 48 hrs by chemiluminescent enzyme immunoassay; format: cell-based; conditions: ach-2 cell line
# [6] = molecular target: T1, Protein kinase C (PKC) (Homo sapiens) (UniProt O94806+P41743+P17252+P05129+Q05655+P05771+Q05513+Q02156+P24723+Q15139+Q04759); experiment: Activation of PKC in human ACH-2 cells infected with latent HIV-1 assessed as reversal of HIV-1 latency by measuring increase in p24 antigen level at 1 to 10000 nM incubated for 48 hrs by chemiluminescent enzyme immunoassay; format: cell-based; conditions: ACH-2 cell line, dose 1-10000 nM
# How it was run: (§2)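 ACH-2 or U1 cells (5 × 10^5 cells/ml) incubated 48 h with graded drug concentrations. Supernatant p24 antigen measured by automated chemiluminescent immunoassay. EC50 calculated taking the maximum response with excess PMA as 100%. Means ± S.D. of three independent experiments.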
# [7] = molecular target: T1, Protein kinase C (PKC) (Homo sapiens); experiment: Activation of PKC in human U1 cells infected with latent HIV-1 assessed as reversal of HIV-1 latency by measuring increase in p24 antigen level at 1 to 10000 nM incubated for 48 hrs by chemiluminescent enzyme immunoassay; format: cell-based; conditions: dose 1-10000 nM; how it was run: as §2
# [8] = Induction of apoptosis in human CEM A3.01 cells assessed as caspase-3 activation at 1 uM incubated for 24 hrs by flow cytometry; format: functional
# How it was run: (§3)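 Cells fixed in 1% paraformaldehyde, permeabilized, stained 30 min on ice with anti-active caspase-3 mAb, and analysed by flow cytometry. Three independent experiments.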
# [9] = system: ACH-2 cell line; experiment: Induction of apoptosis in human ACH-2 cells at 1 uM incubated for 48 hrs by propidium iodide/annexin-V staining based flow cytometry (reference value: 3.16%); format: functional
# [10] = system: ACH-2 cell line; experiment: Induction of apoptosis in human ACH-2 cells at 1 uM after 48 hrs by PI/annexin-V staining based flow cytometry; format: functional
# [11] = system: Jurkat; experiment: Induction of apoptosis in human Jurkat cells assessed as caspase-3 activation at 1 uM incubated for 24 hrs by flow cytometry; format: functional; how it was run: as §3
# [12] = system: ACH-2 cell line; experiment: Induction of apoptosis in human ACH-2 cells assessed as cleaved-PARP level at 1 uM incubated for 24 hrs by flow cytometry (reference value: 1.64%); format: functional
# How it was run: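 Cells fixed, permeabilized, stained on ice with anti-cleaved PARP (Asp-214) mAb; % cleaved-PARP cells by flow cytometry. Means ± S.D. of three independent experiments.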
# [13] = system: J-Lat 6.3; experiment: Induction of apoptosis in human J-Lat 6.3 cells assessed as caspase-3 activation at 1 uM incubated for 24 hrs by flow cytometry; format: functional; how it was run: as §3
# [14] = system: ACH-2 cell line; experiment: Induction of apoptosis in human ACH-2 cells assessed as caspase-3 activation at 1 uM incubated for 24 hrs by flow cytometry; format: functional; how it was run: as §3
# [15] = system: J-Lat 6.3; experiment: Induction of apoptosis in human J-Lat 6.3 cells at 1 uM incubated for 48 hrs by propidium iodide/annexin-V staining based flow cytometry (reference value: 3.16%); format: functional
# [16] = system: U1; experiment: Induction of apoptosis in human U1 cells at 1 uM incubated for 48 hrs by propidium iodide/annexin-V staining based flow cytometry (reference value: 3.16%); format: functional
# [17] = system: J-Lat 6.3 (Homo sapiens); experiment: Induction of apoptosis in human J-Lat 6.3 cells at 1 uM incubated for 48 hrs after pre-incubated for 2 hrs with 20 uM caspase inhibitor Q-VD-Oph by propidium iodide/annexin-V staining based flow cytometry
# [18] = molecular target: T1, Protein kinase C (PKC) (Homo sapiens); experiment: Activation of PKC in human J-Lat 6.3 cells infected with latent HIV-1 assessed as reversal of HIV-1 latency by measuring increase of GFP-positive cells at 10 uM in presence of PKC alpha/beta/gamma inhibitor GF109203X incubated for 24 hrs by flow cytometry; format: cell-based
# How it was run: (§4)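 J-Lat 6.3 cells pretreated 3 h with a PKC inhibitor: Gö 6983 1 µM, Gö 6976 1 µM, GF 109203X 1 µM, PKCθ/δ inhibitor 10 µM, or Rottlerin 1 µM. Then exposed to 10 µM compound for 24 h; GFP-positive cells counted by flow cytometry. Mean ± S.D.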
# [19] = molecular target: T1, Protein kinase C (PKC) (Homo sapiens); experiment: Activation of PKC in human J-Lat 6.3 cells infected with latent HIV-1 assessed as reversal of HIV-1 latency by measuring increase of GFP-positive cells at 10 uM in presence of PKC theta/delta/epsilon/eta inhibitor PKCtheta/delta inhibitor incubated for 24 hrs by flow cytometry; format: cell-based; how it was run: as §4
# [20] = molecular target: T1, Protein kinase C (PKC) (Homo sapiens); experiment: Activation of PKC in human J-Lat 6.3 cells infected with latent HIV-1 assessed as reversal of HIV-1 latency by measuring increase of GFP-positive cells at 10 uM in presence of PKC alpha/beta inhibitor Go-6976 incubated for 24 hrs by flow cytometry; format: cell-based; how it was run: as §4
# [21] = system: J-Lat 6.3; experiment: Induction of apoptosis in human J-Lat 6.3 cells assessed as caspase-3 activation at 1 uM incubated for 24 hrs by flow cytometry (reference value: 2.43%); format: functional; how it was run: as §3
# [22] = molecular target: T1, Protein kinase C (PKC) (Homo sapiens); experiment: Activation of PKC in human J-Lat 6.3 cells infected with latent HIV-1 assessed as reversal of HIV-1 latency by measuring increase of GFP-positive cells at 10 uM in presence of PKC delta inhibitor Rottlerin incubated for 24 hrs by flow cytometry; format: cell-based; how it was run: as §4
# [23] = system: ACH-2 cell line; experiment: Induction of apoptosis in human ACH-2 cells at 1 uM incubated for 48 hrs after pre-incubated for 2 hrs with 20 uM caspase inhibitor Q-VD-Oph by propidium iodide/annexin-V staining based flow cytometry; format: functional, cell-based
# How it was run: (§5)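 ACH-2 or U1 cells pretreated 2 h with 20 µM pan-caspase inhibitor Q-VD-Oph, then exposed to 1 µM compound for 48 h. Annexin-V/PI staining by flow cytometry; apoptotic proportions compared with and without Q-VD-Oph. Mean ± S.D.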
# [24] = molecular target: T1, Protein kinase C (PKC) (Homo sapiens); experiment: Activation of PKC in human J-Lat 6.3 cells infected with latent HIV-1 assessed as reversal of HIV-1 latency by measuring increase of GFP-positive cells at 10 uM in presence of pan-PKC inhibitor Go-6983 incubated for 24 hrs by flow cytometry; format: cell-based; how it was run: as §4
# [25] = system: U-937; experiment: Induction of apoptosis in human U-937 cells assessed as caspase-3 activation at 1 uM incubated for 24 hrs by flow cytometry; format: functional; how it was run: as §3
# [26] = system: U1; experiment: Induction of apoptosis in human U1 cells at 1 uM after 48 hrs by PI/annexin-V staining based flow cytometry; format: functional
# [27] = system: U1; experiment: Induction of apoptosis in human U1 cells assessed as caspase-3 activation at 1 uM incubated for 24 hrs by flow cytometry (reference value: 1.86%); format: functional; how it was run: as §3
# [28] = system: U1; experiment: Induction of apoptosis in human U1 cells at 1 uM incubated for 48 hrs after pre-incubated for 2 hrs with 20 uM caspase inhibitor Q-VD-Oph by propidium iodide/annexin-V staining based flow cytometry; format: functional, cell-based; how it was run: as §5
# [29] = system: U1; experiment: Induction of apoptosis in human U1 cells assessed as caspase-3 activation at 1 uM incubated for 24 hrs by flow cytometry; format: functional; how it was run: as §3
# [30] = molecular target: T1, Protein kinase C (PKC) (Homo sapiens); experiment: Activation of PKC in CCL19-induced human CD4+ T-cells infected with latent HIV-1 assessed as reversal of HIV-1 latency by measuring increase in p24 antigen level at 2 uM incubated for 48 hrs in presence of 100 nM PMA by chemiluminescent enzyme immunoassay; format: cell-based; conditions: CD4+ T cell, filed as activator
# [31] = Toxicity in human CD4+ T-cells assessed as increase in ratio of CD25+ cells incubated for 24 hrs by flow cytometry; format: cell-based; conditions: cd4+ t cell
# How it was run: (§6)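 Primary CD4+ T-cells from healthy donors treated with drug for 24 h. Cells stained with anti-CD25 and anti-CD69 antibodies (plus CD3, CD4, HLA-DR) for 30 min on ice, then marker-positive proportions quantified by flow cytometry.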
# [32] = Toxicity in human CD4+ T-cells assessed as increase in ratio of CD69+ cells incubated for 24 hrs by flow cytometry; format: cell-based; conditions: cd4+ t cell; how it was run: as §6
Structure (SMILES),CC50 at 48 h [1] [µM],CC50 at 120 h [2] [µM],CC50 at 48 h [3] [µM],EC50 [4] [µM],EC50 [5] [µM],Activity ([6]; filed as activator),Activity ([7]; filed as activator),Activity [8] [%],Activity [9] [%],Activity [10] [%],Activity [11] [%],Activity [12] [%],Activity [13] [%],Activity [14] [%],Activity [15] [%],Activity [16] [%],Activity [17],Activity [21] [%],Activity [23],Activity [25] [%],other results
CCCCCCCCCCc1ccc2c(c1)N(C)[C@H](C(C)C)C(=O)N[C@H](CO)CC2,> 100,> 100,> 100,4,1.54,Active,Active,–,–,–,–,–,–,–,–,–,–,–,–,–,–
CCCCCCCCCCc1ccc2c(c1)N(C)[C@@H](C(C)C)C(=O)N[C@H](CO)CC2,–,–,–,–,–,–,–,–,–,–,–,–,–,–,–,–,–,–,–,–,Activity [6]: inactive; Activity [7]: inactive
CC(C)[C@H]1C(=O)N[C@H](CO)Cc2c[nH]c3cccc(c23)N1C [INDOLACTUM],> 100,> 100,> 100,0.36,0.047,Active,Active,2.69,45.1,47.1,1.72,24.2,14.1,24.2,15.7,17.7,inactive,22.2,inactive,0.584,Activity [18]: inactive; Activity [19]: inactive; Activity [20]: inactive; Activity [22]: inactive; Activity [24]: inactive; Activity [26]: 18%; Activity [27]: 7.82%; Activity [28]: inactive; Activity [29]: 30.5%
CC(C)[C@H]1C(=O)N[C@H](CO)Cc2cc3c(cc2N1C)C(C)(C)CCC3(C)C,22.9,65.8,19.5,9.89,2.91,Active,Active,–,–,–,–,–,–,–,–,–,–,–,–,–,–
CCCCCCCCCCc1ccc2c(c1)N(C)[C@H](C(C)C)C(=O)N[C@H](CO)C2,39.2,18.9,17.8,2.33,0.43,Active,Active,1.26,18.2,20.4,0.587,10,2.25,11.5,7.95,5.9,inactive,4.35,inactive,0.127,Activity [18]: inactive; Activity [19]: inactive; Activity [20]: inactive; Activity [22]: inactive; Activity [24]: inactive; Activity [26]: 6.1%; Activity [27]: 4.66%; Activity [28]: inactive; Activity [29]: 8.42%
C[C@H](CCC(=O)O)C[C@H](C)C[C@H](C)C(=O)/C=C(\O)[C@H](C)C[C@H](C)C/C=C/[C@@H](C)[C@@H](O)[C@@H](C)[C@@H](O)C[C@@H]1CC[C@@](C)([C@H]2CC[C@@](C)([C@@H](C)O)O2)O1,–,–,–,–,–,–,–,–,–,–,–,–,–,–,–,–,–,–,–,–,Activity [30]: Active
CC(C)[C@@H]1C(=O)N[C@H](CO)Cc2cc3c(cc2N1C)C(C)(C)CCC3(C)C,–,–,–,–,–,–,–,–,–,–,–,–,–,–,–,–,–,–,–,–,Activity [6]: inactive; Activity [7]: inactive
CC(=O)O[C@@]12C[C@@H](C)[C@@]3(O)[C@@H](C=C(CO)C[C@]4(O)C(=O)C(C)=C[C@@H]34)[C@@H]1C2(C)C [PROSTRATIN],> 100,> 100,> 100,–,–,–,–,1.06,34.7,37.7,1.47,15.2,8.66,14,13.7,12.7,inactive,15.6,inactive,0.307,Activity [31]: Non-Toxic; Activity [26]: 14.1%; Activity [27]: 7.83%; Activity [28]: inactive; Activity [29]: 29.9%; Activity [32]: Non-Toxic

# — ChEMBL document CHEMBL5674882, “Benzolactam-related compounds promote apoptosis of HIV-infected human cells via protein kinase C-induced HIV latency reversal” (J Biol Chem, 2019)
